Bioassay records from PubChem.
In the library only some 3.7% were active in any assay of this set; here they are far more common.
ROMK mod = modulates human ROMK potassium channel activity. P48048. Tet-inducible ROMK, thallium flux fluorescence; actives lie on both sides. B-score at 10 µM. 130,000 compounds, 2% hits. AID 1918;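 active = signal ratio slope over the read window, or its plate-corrected B-score, at least 3 SD from the plate mean, either direction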;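 also: B-score of the F/F0 ratio slope over 7 to 12 s after thallium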
bCat nuc transl = modulators of beta-catenin nuclear translocation; 190,000 compounds, 0.3% hits; nuclear translocation activity, % at 5 µM; HeLa beta-catenin nuclear translocation, immunofluorescence imaging;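 active = nuclear translocation activity above 50% at 5 µM, with a well cell count of 50 or more; inconclusive = wells under 50 cells across six images, flagged as toxic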;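 also: per-cell ratio of nuclear to cytoplasmic median beta-catenin stain intensity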
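Read-out: Nuclear/cytoplasmic beta-catenin signal ratio, % activation | Assay system: Human HeLa cell line | Times: 24 h compound exposure at 37°C, 5% CO2 | Signal: Fluorescence imaging of beta-catenin antibody stain plus DAPI | Dosing: 5 µM primary, 0.02–20 µM confirmation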
KCC2 mod = KCC2 (human) Cl- transport modulation; Q9H2X9; 190,000 compounds, 2.2% hits; KCC2 cells, thallium flux FluoZin-2 fluorescence; B-score of Tl+ flux slope (higher = more flux/activation; lower = inhibition) at 10 µM;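 active = thallium flux slope and its plate-corrected score both differing from the plate sample mean at a set confidence after two filtering rounds, in either direction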;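 also: slope of fluorescence scaled to starting intensity during 10 to 20 s after thallium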
Target sequence (Q9H2X9 whole entry, looked up): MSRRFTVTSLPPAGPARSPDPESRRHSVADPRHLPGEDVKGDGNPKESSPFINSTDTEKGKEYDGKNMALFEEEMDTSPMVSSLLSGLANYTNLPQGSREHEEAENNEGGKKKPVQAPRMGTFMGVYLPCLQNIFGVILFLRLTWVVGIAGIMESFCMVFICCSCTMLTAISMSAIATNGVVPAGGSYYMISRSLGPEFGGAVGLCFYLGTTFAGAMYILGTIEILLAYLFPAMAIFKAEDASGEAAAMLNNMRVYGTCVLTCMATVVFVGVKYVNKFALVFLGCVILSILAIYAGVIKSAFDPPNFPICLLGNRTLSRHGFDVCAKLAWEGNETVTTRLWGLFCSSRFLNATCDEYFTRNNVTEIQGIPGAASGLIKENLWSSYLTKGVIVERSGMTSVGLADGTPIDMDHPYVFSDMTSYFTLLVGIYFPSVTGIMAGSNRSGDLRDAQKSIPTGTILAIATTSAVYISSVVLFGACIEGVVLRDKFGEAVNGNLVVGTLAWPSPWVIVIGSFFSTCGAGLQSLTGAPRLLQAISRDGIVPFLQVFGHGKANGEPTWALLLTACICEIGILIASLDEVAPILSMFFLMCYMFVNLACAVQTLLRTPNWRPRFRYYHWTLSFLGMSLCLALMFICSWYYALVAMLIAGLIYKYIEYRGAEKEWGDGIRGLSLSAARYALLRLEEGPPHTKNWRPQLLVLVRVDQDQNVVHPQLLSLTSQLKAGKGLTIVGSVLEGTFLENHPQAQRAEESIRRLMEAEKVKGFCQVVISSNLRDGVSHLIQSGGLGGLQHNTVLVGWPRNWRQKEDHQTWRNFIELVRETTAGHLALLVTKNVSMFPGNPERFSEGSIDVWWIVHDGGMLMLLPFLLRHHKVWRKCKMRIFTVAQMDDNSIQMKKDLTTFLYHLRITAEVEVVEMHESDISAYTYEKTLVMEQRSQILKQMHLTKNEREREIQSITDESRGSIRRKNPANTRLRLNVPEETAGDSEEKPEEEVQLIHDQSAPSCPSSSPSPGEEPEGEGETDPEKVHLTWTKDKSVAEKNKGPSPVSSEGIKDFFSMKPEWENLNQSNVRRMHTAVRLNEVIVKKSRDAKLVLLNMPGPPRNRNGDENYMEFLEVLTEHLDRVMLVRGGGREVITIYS
MT stabilize HCS = microtubule stabilizers in HeLa cells | HeLa tubulin immunostaining HCS, 24 h; share of cells brighter than vehicle mean+2SD | 200,000 compounds, 0.83% hits | % tubulin-high responders, % at 10 µM;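 active = plate Z-score above 3 for both tubulin-high and condensed-nucleus cell shares, with cell loss under 80%, at 10 µM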;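 also: anti alpha tubulin signal scored within the nucleus-defined area of each cell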
Redox H2O2 prof = compounds producing H2O2 with reducing agent – biochemical, NIH compound library profiling, artefact control for MLSCN library redox annotation, primary screen | DTT-dependent redox cycling H2O2, phenol red/HRP absorbance; 100% = 100 µM peroxide control, 0% = buffer | activation, % at 10 µM | 200,000 compounds, 0.03% hits | AID 878;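 active = activation of at least 50% relative to the plate's high and low controls in the primary single-dose screen; inactive = activation below 50%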;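 also: compound incubated with DTT at 0.8 mM final as the reducing agent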
KCC2 secondary = confirmation of human KCC2 transport modulators. shares compounds with KCC2 mod. HEK293-KCC2, thallium flux, FluoZin2 fluorescence; stronger effect = higher value. normalised thallium flux (F/F0 slope) at 10 µM. 3,700 compounds, 15% hits. AID 1713;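 active = thallium flux slope above the same plate's solvent-only control mean plus 3 SD; inconclusive = the two replicate wells disagree; inactive = no significant difference from solvent-only control wells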
KCC2 bumet counter = bumetanide-insensitive thallium flux in KCC2 cells with ouabain, counter-screen; shares compounds with KCC2 mod; HEK293-KCC2 + bumetanide/ouabain, thallium flux FluoZin2; stronger effect = higher value; normalized thallium flux at 10 µM; 3,700 compounds, 49% hits;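 active = thallium entry rate above the same plate's blocked-transporter control wells by more than 3 SD; inconclusive = the two repeat wells disagree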;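 also: raw slope of fluorescence over initial fluorescence between 10 and 20 s after thallium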
KCC2 secondary2 = KCC2 (human) modulation, second secondary assay | shares compounds with KCC2 mod | HEK293-KCC2, thallium flux FluoZin2 fluorescence; actives lie on both sides; F/F0 rise rate, 10–20 s post-thallium | normalized thallium flux at 10 µM | 3,700 compounds, 23% hits | AID 1715;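 active = thallium flux slope more than 3 SD above or below the plate's solvent-only control mean, mostly below; inconclusive = the two repeat wells disagreed; inactive = no significant shift from solvent-only controls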
HEK293 Tl flux = acts in parental HEK cells, KCC2 counter-screen | shares compounds with KCC2 mod | HEK293 parental cells, thallium flux FluoZin2, ouabain; baseline-ratio fluorescence slope, 10–20 s after thallium | thallium flux rate (normalised fluorescence) at 10 µM | 3,700 compounds, 46% hits;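 active = thallium flux rate significantly above the same plate's solvent-only control wells, beyond their mean plus 3 SD; inconclusive = the two replicate wells gave conflicting results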
KCC2 retest ouab = KCC2 (human) modulation, ouabain retest. AID 1717. 3,700 compounds, 48% hits. shares compounds with KCC2 mod. HEK293-KCC2, thallium flux FluoZin2 fluorescence; bidirectional: low = inhibitor, high = activator. raw Tl+ flux slope (below DMSO = inhibition, above = activation) at 10 µM;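 active = thallium flux slope beyond 3 SD from same-plate DMSO control mean in most replicates, usually higher, sometimes lower; inconclusive = repeat tests gave conflicting results; inactive = no significant difference from controls in most replicates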;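 also: slope of initial-normalized fluorescence between seconds 10 and 20 after thallium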
HEK293 Tl flux2 = acts in parental HEK cells, second KCC2 counter-screen. shares compounds with KCC2 mod. HEK293 parental, thallium flux FluoZin-2 fluorescence slope. thallium flux slope at 10 µM. 3,700 compounds, 33% hits;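 active = thallium flux slope above the same plate's solvent-control mean plus 3 SD in both duplicate wells; inconclusive = duplicate wells that disagreed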;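 also: run without ouabain in cells lacking the KCC2 cotransporter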
Hits are given with their value; - = inactive; ? = inconclusive; . = no result given.

SMILES	ROMK mod	bCat nuc transl	KCC2 mod	MT stabilize HCS	Redox H2O2 prof	KCC2 secondary	KCC2 bumet counter	KCC2 secondary2	HEK293 Tl flux	KCC2 retest ouab	HEK293 Tl flux2
O=C(O)Cc1ccc(O)c(O)c1	.	-	-	.	.	.	.	.	.	.	.
CCN(CC)c1ccc2c(C)c(-c3ccc(N)cc3)c(=O)oc2c1	-	-	-5.1	-	-	-	0.011	?	-	0.016	-
CC(C)(C)C(=O)N1N=C(c2ccc(NS(C)(=O)=O)cc2)CC1c1cccs1 (configuration not stated)	-	-	-	-	-	.	.	.	.	.	.
O=C(O)CNc1nc(-c2ccccc2)nc2c1oc1ccccc12	-	-	.	.	.	-	-	-	-	-	-
Cc1cc(C)c2nc(N3CCC(C(=O)N4CCCC4)CC3)sc2c1	-	-	.	-	-	?	-	-	-	0.015	-
COc1ccc(OCC(O)CNC(=O)c2sccc2Cl)cc1 (configuration not stated)	.	-	-	.	.	.	.	.	.	.	.
COc1cccc(C(=O)/C=C/Nc2ccc(S(=O)(=O)Nc3onc(C)c3C)cc2)c1	.	-	-	-	-	.	.	.	.	.	.
O=C(NNC(=O)c1ccc(Oc2cc(Cl)cc(Cl)c2)o1)c1ccccc1	.	-	28	.	.	0.014	0.051	-	0.02	0.036	0.012
COCCn1c(Cc2ccccc2)nnc1SCc1ccc([N+](=O)[O-])cc1	-	-	-	-	-	.	.	.	.	.	.
C#CCCOC(=O)Nc1ccccc1	.	-	-	.	.	.	.	.	.	.	.
Cc1ccc(C)c(NC(=O)CCC(=O)NNC(=S)Nc2ccccc2)c1	-	-	-	-	-	.	.	.	.	.	.
CC(NC(=O)CN(C)Cc1nc2ccccc2c(=O)[nH]1)c1ccccc1 (configuration not stated)	-	.	-	-	-	.	.	.	.	.	.
CCn1c(CSCc2ccc(Cl)cc2)nnc1SCC(=O)Nc1cccc(C(=O)O)c1	-	-	-	-	-	.	.	.	.	.	.
S=c1[nH]nc(COc2ccccc2)n1/N=C/C=C/c1ccccc1	-	-	12.3	-	-	0.0135	0.139	-	0.0209	0.0563	?
COc1ccccc1NC(=O)Cc1noc(CSc2nnc(C)n2C)n1	-	-	-	-	-	.	.	.	.	.	.
NNC(=O)c1ccc(CSc2cccc3cccnc23)cc1	-	-	-	-	-	.	.	.	.	.	.
COc1ccc(N2CCN(C(=O)COc3ncnc4ccccc34)CC2)cc1	-	-	-	-	-	.	.	.	.	.	.
COC(=O)c1sc(-c2ccc(Cl)cc2)cc1NC(=O)/C=C/C(=O)O	-	-	-4.14	.	.	-	0.00797	-	-	0.014	-
COc1cccc(Nc2n[nH]c(=S)s2)c1	.	-	-6.8	-	-	-	-	0.021	-	0.011	-
CC(C)n1c(CSCc2ccc(Cl)cc2Cl)n[nH]c1=S	-	-	9.3	-	-	-	0.083	-	0.028	0.053	0.013
O=c1oc(Nc2cccc(Cl)c2)nc2ccccc12	-	-	-	-	-	.	.	.	.	.	.
COc1ccc(-c2cc3ncc(C(C)=O)c(C)n3n2)cc1	-	-	-	-	-	.	.	.	.	.	.
Cc1cc(C)nc(NC(=S)Nc2ccc(Br)cc2Cl)c1	-	-	-	-	-	.	.	.	.	.	.
CCOC(=O)c1sc(Nc2ccccc2)nc1C	-	.	.	-	-	.	.	.	.	.	.
Cc1cc(C)c(NC(=O)CO/N=C2\CCCc3nonc32)c(C)c1	-	-	-	-	-	.	.	.	.	.	.
SMILES	ROMK mod	bCat nuc transl	KCC2 mod	MT stabilize HCS	Redox H2O2 prof	KCC2 secondary	KCC2 bumet counter	KCC2 secondary2	HEK293 Tl flux	KCC2 retest ouab	HEK293 Tl flux2
O=C(O)C1CCCN1S(=O)(=O)c1cccs1 (configuration not stated)	-	.	-	-	-	.	.	.	.	.	.
C/C(N)=C(/C#N)C(=O)CSc1nnc(SCc2ccc(Cl)cc2)s1	-	-	.	-	-	-	-	-	-	?	-
CCOC(=O)c1sc2nc(C)nc(SCC(=O)N(C)C3CCS(=O)(=O)C3)c2c1C (configuration not stated)	-	-	23.7	-	-	-	0.06	0.052	0.0486	0.0479	0.0458
Cc1ccc(N=Nc2c(C)[nH]n(C(N)=S)c2=O)cc1C	-	-	16	-	-	-	0.067	-	0.021	0.06	-
O=S1(=O)C=C(SCc2cccc(Cl)c2)Nc2ccccc21	.	.	-3.4	-	-	?	-	-	-	0.016	-
COc1ccc(NC(=O)Cn2c(=O)sc3ccccc32)c(OC)c1	.	-	-2.9	-	-	-	-	-	?	-	-
NC(=S)NCc1cccnc1	.	-	4.76	-	-	-	-	-	-	-	-
O=C(N1CCOCC1)n1nnc2ccccc21	.	-	7.5	-	-	-	?	-	-	-	-
CC1CCC(NC(=O)C2CCC(CNc3c(N4CCCCC4)c(=O)c3=O)CC2)CC1 (configuration not stated)	-	-	-	.	.	.	.	.	.	.	.
CCC(=O)NC(=S)Nc1ccccc1C(=O)OC	-	-	-	-	-	.	.	.	.	.	.
Fc1cc(F)c2nc(Nc3nc4cc5c(cc4s3)OCO5)sc2c1	-	-	8.5	-	-	-	0.017	-	0.013	0.026	0.016
CCC(=O)Nc1ccc(NC(=O)c2ccco2)cc1	-	-	.	-	-	-	0.0094	-	0.009	-	?
N=C1C(c2ccccc2)=C(O)CN1c1cccc(O)c1	-	-	-	-	-	.	.	.	.	.	.
Cc1ccc(Cc2cnc(N3C(=N)SC(C)C3=O)s2)cc1 (configuration not stated)	-	-	10.6	-	-	-	0.0303	-	0.0183	0.0303	-
O=C(c1ccccc1F)N1CCN(c2cccc(C(F)(F)F)c2)CC1	.	-	-	-	-	.	.	.	.	.	.
